Test results from publication PMC6848909 (British Journal of Clinical Pharmacology, 2019).
Where two headings read alike, the source gives them in different places. Marks after values point to notes of the source that are not given here.

Columns and labels:
[1] = format: in vivo, human; settings: for Metabolic ratio of AUC0–inf, metabolite/belinostat / Metabolic ratio of Cmax, metabolite/belinostat: Cycle 1 Day −7, geometric mean (geometric SD)
[2] = combination with 13‐cis‐retinoic acid; cited from earlier work
[3] = Phase 1 safety: adverse events; format: in vivo, human
[4] = patients with hepatocellular carcinoma; cited from earlier work
[5] = cited from earlier work
[6] = cited from earlier work; remark: listed apart in the source
[7] = system: solid tumours or lymphomas; experiment: Tumour response by RECIST 1.1; format: in vivo, human
In short: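 CT scans were done at baseline and every 2 cycles, with response per RECIST 1.1. Dosing was IV over 30 min on days 1–5 of 21-day cycles, at doses set by liver-function cohort and dose level, after a single 400 mg/m2 dose on Cycle 1 Day −7. Cohorts were defined by bilirubin and AST relative to ULN.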

[8] = mild liver dysfunction (n = 25)
[9] = severe liver dysfunction (n = 15)
[10] = Dose level 1, mild (n = 9), at least possibly related
[11] = Dose level 1, moderate (n = 6), at least possibly related
[12] = Dose level 1, normal (n = 14), at least possibly related
[13] = Dose level 1, severe (n = 9), at least possibly related
[14] = Dose level 2, mild (n = 14), at least possibly related
[15] = Dose level 2, moderate (n = 6), at least possibly related
[16] = Dose level 2, severe (n = 5), at least possibly related

O=C(/C=C/c1cccc(S(=O)(=O)Nc2ccccc2)c1)NO[C@@H]1O[C@H](C(=O)O)[C@@H](O)[C@H](O)[C@H]1O [Belinostat glucuronide, belinostat glucuronide]
Metabolic ratio of AUC0–inf, metabolite/belinostat [1, 8]: 21.8 (1.63) ^d | Metabolic ratio of Cmax, metabolite/belinostat [1, 8]: 3.57(1.47) ^c | Metabolic ratio of AUC0–inf, metabolite/belinostat ([1]; normal liver function (n = 14)): 18.7 (1.63) | Metabolic ratio of Cmax, metabolite/belinostat ([1]; normal liver function (n = 14)): 3.78 (1.47) | Metabolic ratio of AUC0–inf, metabolite/belinostat [1, 9]: 17.7 (1.91) | Metabolic ratio of Cmax, metabolite/belinostat [1, 9]: 2.85 (1.51)

O=C(/C=C/c1cccc(S(=O)(=O)Nc2ccccc2)c1)NO [Belinostat, belinostat]
MTD (not reached) [2]: ≥ 2000 mg/m^2/day | Patients with at least 1 grade ≥ 3 adverse event at least possibly related to study drug ([3]; All dose levels, all patients, n = 66): 14 (21.2) number (%) of patients | Patients with at least 1 grade ≥ 3 adverse event at least possibly related to study drug ([3]; All dose levels, mild dysfunction, n = 23): 4 (17.4) number (%) of patients | Patients with at least 1 grade ≥ 3 adverse event at least possibly related to study drug ([3]; All dose levels, moderate dysfunction, n = 12): 3 (25) number (%) of patients | Patients with at least 1 grade ≥ 3 adverse event at least possibly related to study drug ([3]; All dose levels, normal liver function, n = 14): 5 (35.7) number (%) of patients | Patients with at least 1 grade ≥ 3 adverse event at least possibly related to study drug ([3]; All dose levels, severe dysfunction, n = 17): 2 (11.8) number (%) of patients | Patients with at least 1 grade ≥ 3 adverse event at least possibly related to study drug ([3]; Dose level 1 (250 mg/m^2), severe dysfunction, n = 9): 1 (11.1) number (%) of patients | Patients with at least 1 grade ≥ 3 adverse event at least possibly related to study drug ([3]; Dose level 1 (500 mg/m^2), moderate dysfunction, n = 6): 1 (16.7) number (%) of patients | Patients with at least 1 grade ≥ 3 adverse event at least possibly related to study drug ([3]; Dose level 1 (750 mg/m^2), mild dysfunction, n = 9): 1 (11.1) number (%) of patients | Patients with at least 1 grade ≥ 3 adverse event at least possibly related to study drug ([3]; Dose level 1 (1000 mg/m^2), normal liver function, n = 14): 5 (35.7) number (%) of patients | Patients with at least 1 grade ≥ 3 adverse event at least possibly related to study drug ([3]; Dose level 1, all patients, n = 38): 8 (21.1) number (%) of patients | Anaemia, Grade 2 [3, 10]: 1 number of patients | Fatigue, Grade 2 [3, 10]: 1 number of patients | Fatigue, Grade 3 [3, 10]: 1 number of patients | Vomiting, Grade 2 [3, 10]: 1 number of patients | Anaemia, Grade 2 [3, 11]: 3 number of patients | Fatigue, Grade 2 [3, 11]: 1 number of patients | Lymphocyte count decreased, Grade 2 [3, 11]: 1 number of patients | Lymphocyte count decreased, Grade 3 [3, 11]: 1 number of patients | Anaemia, Grade 2 [3, 12]: 1 number of patients | Anaemia, Grade 3 [3, 12]: 1 number of patients | Fatigue, Grade 2 [3, 12]: 2 number of patients | Fatigue, Grade 3 [3, 12]: 1 number of patients | Lymphocyte count decreased, Grade 2 [3, 12]: 1 number of patients | Lymphocyte count decreased, Grade 3 [3, 12]: 3 number of patients | Nausea, Grade 2 [3, 12]: 3 number of patients | Vomiting, Grade 2 [3, 12]: 1 number of patients | Fatigue, Grade 2 [3, 13]: 1 number of patients | Vomiting, Grade 2 [3, 13]: 1 number of patients | Lung infection, Grade 5 ([3]; Dose level 1, severe (n = 9), possibly related): 1 number of patients | Patients with at least 1 grade ≥ 3 adverse event at least possibly related to study drug ([3]; Dose level 2 (350 mg/m^2), severe dysfunction, n = 8): 1 (12.5) number (%) of patients | Patients with at least 1 grade ≥ 3 adverse event at least possibly related to study drug ([3]; Dose level 2 (750 mg/m^2), moderate dysfunction, n = 6): 2 (33.3) number (%) of patients | Patients with at least 1 grade ≥ 3 adverse event at least possibly related to study drug ([3]; Dose level 2 (1000 mg/m^2), mild dysfunction, n = 14): 3 (21.4) number (%) of patients | Patients with at least 1 grade ≥ 3 adverse event at least possibly related to study drug ([3]; Dose level 2, all patients, n = 28): 6 (21.4) number (%) of patients | Anaemia, Grade 2 [3, 14]: 3 number of patients | Fatigue, Grade 2 [3, 14]: 2 number of patients | Fatigue, Grade 3 [3, 14]: 2 number of patients | Lymphocyte count decreased, Grade 2 [3, 14]: 4 number of patients | Nausea, Grade 2 [3, 14]: 3 number of patients | Vomiting, Grade 2 [3, 14]: 1 number of patients | Vomiting, Grade 3 [3, 14]: 1 number of patients | Anaemia, Grade 2 [3, 15]: 1 number of patients | Bilirubin increased, Grade 2 [3, 15]: 1 number of patients | Bilirubin increased, Grade 3 [3, 15]: 2 number of patients | Fatigue, Grade 2 [3, 15]: 1 number of patients | Fatigue, Grade 3 [3, 15]: 2 number of patients | Anaemia, Grade 2 [3, 16]: 1 number of patients | Lymphocyte count decreased, Grade 2 [3, 16]: 2 number of patients | Grade 2 or greater anaemia attributed to the study drug ([3]; all treated patients): 17.1% | Grade 2 or greater fatigue attributed to the study drug ([3]; all treated patients): 21.9% | Grade 2 or greater lymphopenia attributed to the study drug ([3]; all treated patients): 18.8% | Patients with grade ≥ 3 toxicity ([3]; mild cohort (4/23)): 17.4% | DLTs ([3]; mild cohort, DL 2 (1000 mg/m^2), 6 evaluable patients): no DLTs | Patients with grade ≥ 3 toxicity ([3]; moderate cohort (3/12)): 25% | DLTs ([3]; moderate cohort, DL 2 (750 mg/m^2), 3 evaluable patients): no DLTs | Patients with a grade ≥ 3 AE ([3]; normal cohort (5/14)): 35.7% | MTD ([3]; patients with mild dysfunction, same as recommended phase 2 dose): 1000 mg/m^2/day | DLTs ([3]; severe cohort, DL 1 (250 mg/m^2), 6 evaluable patients, grade 5 lung infection): 1 | MTD (not reached at highest dose tested) [4]: ≥ 1400 mg/m^2/day | Clearance as % of liver blood flow (extraction) ([1]; normal liver function, clearance 661 mL/min/m^2): 76% | Increase in half‐life from normal to severe ([1]; normal vs severe liver dysfunction cohort, not statistically significant): 33% | % of dose by glucuronidation (UGT1A1 and UGT2B7), clinical mass balance [5]: 41.4% | % of dose by methylation, clinical mass balance [5]: 1.9% | Total administered belinostat excreted unchanged in the urine [5]: up to 2% | Patients who experienced DLT ([6]; at 1200 mg/m^2/day): 3 of 5 | Recommended phase 2 dose ([6]; days 1–5 of a 21‐day cycle): 1000 mg/m^2/day | Complete or partial responses ([7]; any of the 4 cohorts): No complete or partial responses | Patients with stable disease ([7]; of 47 patients evaluable for response): 28% | Patients with stable disease ([7]; of 47 patients evaluable for response, after the first 2 cycles): 13 patients | Patients with stable disease ([7]; on DL 1): 11 patients | Patients with stable disease ([7]; on DL 2): 2 patients | Time on study treatment, median ([7]; patients with stable disease): 4 21‐day cycles | Time on study treatment, range ([7]; patients with stable disease): 2–12 cycles
